# Assay results: ChEMBL document CHEMBL4689842, “EUbOPEN Chemogenomics Library wave 1” (2021)
# Values joined by “and” are separate entries in the source; they are usually repeats but may differ in a detail not shown here. Identical values can stand only once.
# System: HEK-293T
# Experiment: Multiplex assay against HEK293T;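 on Population Tubulin-Different-Phenotype (%): share of the cells with healthy nuclei that show this phenotype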
# Format: toxicity, cell-based
# Details: human
# Procedure, shortened: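 Live cells were stained at seeding with Hoechst33342, BioTracker Green Microtubule Cytoskeleton Dye, MitoTracker Red and Annexin V Alexa Fluor 680. Following compound addition, they were imaged on a CQ1 microscope at 37°C and 5% CO2 and gated by CellPathfinder machine learning into Hoechst high-intensity objects or normal cells, with normal cells split into healthy, pyknosed or fragmented nuclei and pyknosed cells into mitotic or apoptotic. Tubulin, mitochondrial-mass and membrane-permeability phenotypes are per cents of healthy-nucleus cells.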
# [1] = 12 h, 1 µM, compound concentration 1 uM, replicate 1
# [2] = 12 h, 1 µM, compound concentration 1 uM, replicate 2
# [3] = 12 h, 10 µM, compound concentration 10 uM, replicate 1
# [4] = 12 h, 10 µM, compound concentration 10 uM, replicate 2
# [5] = 24 h, 1 µM, compound concentration 1 uM, replicate 1
# [6] = 24 h, 1 µM, compound concentration 1 uM, replicate 2
# [7] = 24 h, 10 µM, compound concentration 10 uM, replicate 1
# [8] = 24 h, 10 µM, compound concentration 10 uM, replicate 2
# [9] = 48 h, 10 µM, compound concentration 10 uM, replicate 1
# [10] = 48 h, 10 µM, compound concentration 10 uM, replicate 2
smiles,measurement,setting,value
c1ccc(-c2oc3ncnc(NC[C@@H]4CCCO4)c3c2-c2ccccc2)cc1,Population Apoptotic (%),[1],20%
same,Population Fragmented Nuclei (%),[1],13% and 15%
same,Population Healthy Nuclei (%),[1],57% and 66%
same,Population Hoechst High Intensity Objects (%),[1],11% and 13%
same,Population Mitotic Cells (%),[1],79%
same,Population Normal (%),[1],88% and 86%
same,Population Pyknosed Nuclei (%),[1],28% and 17%
same,Total Cell Count,[1],692 and 563
same,Population Healthy Nuclei (%),[2],74% and 83%
same,Population Hoechst High Intensity Objects (%),[2],2% and 1%
same,Population Mitotic Cells (%),[2],86% and 97%
same,Population Normal (%),[2],97% and 98%
same,Total Cell Count,[2],938 and 1825
same,Population Apoptotic (%),[3],72%
same,Population Fragmented Nuclei (%),[3],14%
same,Population Healthy Nuclei (%),[3],25%
same,Population Hoechst High Intensity Objects (%),[3],17%
same,Population Membrane Permeable-Phenotype (%),[3],3%
same,Population Mitochondria Different-Phenotype (%),[3],98%
same,Population Mitotic Cells (%),[3],27%
same,Population Normal (%),[3],82%
same,Population Pyknosed Nuclei (%),[3],59%
same,Population Tubulin-Different-Phenotype (%),[3],98%
same,Total Cell Count,[3],263
same,Population Apoptotic (%),[4],43%
same,Population Fragmented Nuclei (%),[4],4%
same,Population Healthy Nuclei (%),[4],31%
same,Population Hoechst High Intensity Objects (%),[4],7%
same,Population Membrane Permeable-Phenotype (%),[4],17%
same,Population Mitochondria Different-Phenotype (%),[4],71%
same,Population Mitotic Cells (%),[4],56%
same,Population Normal (%),[4],92%
same,Population Pyknosed Nuclei (%),[4],63%
same,Population Tubulin-Different-Phenotype (%),[4],90%
same,Total Cell Count,[4],218
same,Population Apoptotic (%),[5],28% and 21%
same,Population Fragmented Nuclei (%),[5],11% and 14%
same,Population Healthy Nuclei (%),[5],65% and 77%
same,Population Hoechst High Intensity Objects (%),[5],10% and 5%
same,Population Mitotic Cells (%),[5],71% and 78%
same,Population Normal (%),[5],89% and 94%
same,Total Cell Count,[5],699 and 659
same,Population Apoptotic (%),[6],8% and 3%
same,Population Healthy Nuclei (%),[6],74%
same,Population Hoechst High Intensity Objects (%),[6],2% and 3%
same,Population Mitotic Cells (%),[6],91% and 96%
same,Population Normal (%),[6],97% and 96%
same,Total Cell Count,[6],1013 and 3002
same,Population Apoptotic (%),[7],69%
same,Population Fragmented Nuclei (%),[7],20%
same,Population Healthy Nuclei (%),[7],19%
same,Population Hoechst High Intensity Objects (%),[7],23%
same,Population Membrane Permeable-Phenotype (%),[7],0%
same,Population Mitochondria Different-Phenotype (%),[7],94%
same,Population Mitotic Cells (%),[7],30%
same,Population Normal (%),[7],76%
same,Population Pyknosed Nuclei (%),[7],60%
same,Population Tubulin-Different-Phenotype (%),[7],94%
same,Total Cell Count,[7],260
same,Population Apoptotic (%),[8],43%
same,Population Fragmented Nuclei (%),[8],2%
same,Population Healthy Nuclei (%),[8],31%
same,Population Hoechst High Intensity Objects (%),[8],4%
same,Population Membrane Permeable-Phenotype (%),[8],16%
same,Population Mitochondria Different-Phenotype (%),[8],75%
same,Population Mitotic Cells (%),[8],56%
same,Population Normal (%),[8],95%
same,Population Pyknosed Nuclei (%),[8],66%
same,Population Tubulin-Different-Phenotype (%),[8],90%
same,Total Cell Count,[8],222
same,Population Apoptotic (%),[9],70%
same,Population Fragmented Nuclei (%),[9],26%
same,Population Healthy Nuclei (%),[9],16%
same,Population Hoechst High Intensity Objects (%),[9],23%
same,Population Membrane Permeable-Phenotype (%),[9],3%
same,Population Mitochondria Different-Phenotype (%),[9],96%
same,Population Mitotic Cells (%),[9],29%
same,Population Normal (%),[9],76%
same,Population Pyknosed Nuclei (%),[9],57%
same,Population Tubulin-Different-Phenotype (%),[9],93%
same,Total Cell Count,[9],268
same,Population Apoptotic (%),[10],48%
same,Population Fragmented Nuclei (%),[10],4%
same,Population Healthy Nuclei (%),[10],64%
same,Population Hoechst High Intensity Objects (%),[10],5%
same,Population Membrane Permeable-Phenotype (%),[10],19%
same,Population Mitochondria Different-Phenotype (%),[10],66%
same,Population Mitotic Cells (%),[10],51%
same,Population Normal (%),[10],94%
same,Population Pyknosed Nuclei (%),[10],31%
same,Population Tubulin-Different-Phenotype (%),[10],90%
same,Total Cell Count,[10],272
Cl.Cn1c2c(c3ccc(Cl)c(Cl)c31)C(C#N)C1(CCNCC1)NC2=O (centres undefined),Population Apoptotic (%),[1],17%
same,Population Fragmented Nuclei (%),[1],13%
same,Population Healthy Nuclei (%),[1],66%
same,Population Hoechst High Intensity Objects (%),[1],10%
same,Population Membrane Permeable-Phenotype (%),[1],8%
same,Population Mitochondria Different-Phenotype (%),[1],6%
same,Population Mitotic Cells (%),[1],82%
same,Population Normal (%),[1],89%
same,Population Pyknosed Nuclei (%),[1],19%
same,Population Tubulin-Different-Phenotype (%),[1],10%
same,Total Cell Count,[1],650
same,Population Apoptotic (%),[2],2%
same,Population Fragmented Nuclei (%),[2],6%
same,Population Healthy Nuclei (%),[2],87%
same,Population Hoechst High Intensity Objects (%),[2],3%
same,Population Membrane Permeable-Phenotype (%),[2],3%
same,Population Mitochondria Different-Phenotype (%),[2],7%
same,Population Mitotic Cells (%),[2],97%
same,Population Normal (%),[2],96%
same,Population Pyknosed Nuclei (%),[2],5%
same,Total Cell Count,[2],1592
same,Population Apoptotic (%),[3],24%
same,Population Fragmented Nuclei (%),[3],16%
same,Population Healthy Nuclei (%),[3],30%
same,Population Hoechst High Intensity Objects (%),[3],20%
same,Population Membrane Permeable-Phenotype (%),[3],23%
same,Population Mitochondria Different-Phenotype (%),[3],14%
same,Population Mitotic Cells (%),[3],75%
same,Population Normal (%),[3],79%
same,Population Pyknosed Nuclei (%),[3],52%
same,Population Tubulin-Different-Phenotype (%),[3],76%
same,Total Cell Count,[3],698
same,Population Apoptotic (%),[4],17%
same,Population Fragmented Nuclei (%),[4],3%
same,Population Healthy Nuclei (%),[4],74%
same,Population Hoechst High Intensity Objects (%),[4],4%
same,Population Membrane Permeable-Phenotype (%),[4],24%
same,Population Mitochondria Different-Phenotype (%),[4],25%
same,Population Mitotic Cells (%),[4],82%
same,Population Normal (%),[4],95%
same,Population Pyknosed Nuclei (%),[4],22%
same,Population Tubulin-Different-Phenotype (%),[4],95%
same,Total Cell Count,[4],983
same,Population Apoptotic (%),[5],16%
same,Population Fragmented Nuclei (%),[5],11%
same,Population Healthy Nuclei (%),[5],77%
same,Population Hoechst High Intensity Objects (%),[5],7%
same,Population Membrane Permeable-Phenotype (%),[5],17%
same,Population Mitochondria Different-Phenotype (%),[5],5%
same,Population Mitotic Cells (%),[5],83%
same,Population Normal (%),[5],92%
same,Population Pyknosed Nuclei (%),[5],10%
same,Population Tubulin-Different-Phenotype (%),[5],17%
same,Total Cell Count,[5],747
same,Population Apoptotic (%),[6],5%
same,Population Fragmented Nuclei (%),[6],24%
same,Population Healthy Nuclei (%),[6],72%
same,Population Hoechst High Intensity Objects (%),[6],3%
same,Population Membrane Permeable-Phenotype (%),[6],7%
same,Population Mitochondria Different-Phenotype (%),[6],1%
same,Population Mitotic Cells (%),[6],94%
same,Population Normal (%),[6],96%
same,Population Pyknosed Nuclei (%),[6],2%
same,Population Tubulin-Different-Phenotype (%),[6],11%
same,Total Cell Count,[6],2758
same,Population Apoptotic (%),[7],25%
same,Population Fragmented Nuclei (%),[7],19%
same,Population Healthy Nuclei (%),[7],32%
same,Population Hoechst High Intensity Objects (%),[7],19%
same,Population Membrane Permeable-Phenotype (%),[7],16%
same,Population Mitochondria Different-Phenotype (%),[7],22%
same,Population Mitotic Cells (%),[7],74%
same,Population Normal (%),[7],80%
same,Population Pyknosed Nuclei (%),[7],47%
same,Population Tubulin-Different-Phenotype (%),[7],86%
same,Total Cell Count,[7],669
same,Population Apoptotic (%),[8],12%
same,Population Fragmented Nuclei (%),[8],5%
same,Population Healthy Nuclei (%),[8],81%
same,Population Hoechst High Intensity Objects (%),[8],9%
same,Population Membrane Permeable-Phenotype (%),[8],13%
same,Population Mitochondria Different-Phenotype (%),[8],25%
same,Population Mitotic Cells (%),[8],87%
same,Population Normal (%),[8],91%
same,Population Pyknosed Nuclei (%),[8],13%
same,Population Tubulin-Different-Phenotype (%),[8],94%
same,Total Cell Count,[8],1033
